27 compounds from paper PMC9753537 (ACS Omega, 2022) can be followed below.

urease, sequence (P07374 whole entry, looked up): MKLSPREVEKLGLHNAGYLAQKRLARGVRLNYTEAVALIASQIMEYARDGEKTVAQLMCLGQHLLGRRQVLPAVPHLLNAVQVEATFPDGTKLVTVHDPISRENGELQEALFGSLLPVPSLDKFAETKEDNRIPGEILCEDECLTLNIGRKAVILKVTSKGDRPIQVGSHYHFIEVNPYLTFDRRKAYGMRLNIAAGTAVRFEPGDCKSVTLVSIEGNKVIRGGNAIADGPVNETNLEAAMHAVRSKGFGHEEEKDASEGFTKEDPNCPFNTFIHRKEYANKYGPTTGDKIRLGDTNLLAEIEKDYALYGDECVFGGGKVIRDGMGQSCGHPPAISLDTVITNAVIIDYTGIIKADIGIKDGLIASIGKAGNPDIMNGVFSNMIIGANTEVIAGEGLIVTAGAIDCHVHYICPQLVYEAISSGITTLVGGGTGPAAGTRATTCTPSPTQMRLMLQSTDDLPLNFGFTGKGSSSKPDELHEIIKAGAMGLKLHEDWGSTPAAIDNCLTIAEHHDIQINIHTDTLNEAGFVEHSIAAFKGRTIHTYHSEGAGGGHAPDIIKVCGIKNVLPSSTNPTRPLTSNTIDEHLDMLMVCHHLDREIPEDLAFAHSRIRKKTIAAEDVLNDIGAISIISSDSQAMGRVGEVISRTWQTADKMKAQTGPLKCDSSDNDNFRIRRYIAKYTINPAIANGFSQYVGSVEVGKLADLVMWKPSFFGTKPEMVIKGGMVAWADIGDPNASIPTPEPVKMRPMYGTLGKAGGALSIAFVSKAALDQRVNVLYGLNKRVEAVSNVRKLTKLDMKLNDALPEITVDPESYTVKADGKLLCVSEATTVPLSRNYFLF

In the test the target is urease (Canavalia ensiformis, UniProt P07374). Briefly: In vitro urease inhibition assay. It counts as biochemical. In short, it runs like this:
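Enzyme preincubated with test compound in phosphate buffer (pH 6.8) for 10 min at 37 °C, then phenol and alkali reagents added. Absorbance read at 625 nm, with thiourea as the standard inhibitor. Percent inhibition calculated from absorbance, run in triplicate.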
For orientation: IC50 means the midpoint of a concentration-inhibition curve. A low value points to greater potency. Turning to `CC(C(=O)NN=Cc1cccc2ccccc12)c1ccc(-c2ccccc2)c(F)c1` (stereo not drawn) [Compound 4, 2-(2-Fluoro-[1,1′-biphenyl]-4-yl)-N′-(naphthalen-1-ylmethylene)propanehydrazide], half-maximal inhibition (IC50) was put at 53.7 ± 3.81 µM.
`CC(C(=O)NN=Cc1ccc(O)c(O)c1O)c1ccc(-c2ccccc2)c(F)c1` (stereo not drawn) [Compound 5, 2-(2-Fluoro-[1,1′-biphenyl]-4-yl)-N′-(2,3,4-trihydroxybenzylidene)propanehydrazide] gave an IC50 of 25.1 ± 1.13 µM.
The figure for `CC(C(=O)NN=Cc1ccccc1N)c1ccc(-c2ccccc2)c(F)c1` (stereo not drawn) [Compound 6, N′-(2-Aminobenzylidene)-2-(2-fluoro-[1,1′-biphenyl]-4-yl)propanehydrazide] is 53.7 ± 3.82 µM; for `CC(C(=O)NN=Cc1cccc([N+](=O)[O-])c1)c1ccc(-c2ccccc2)c(F)c1` (stereo not drawn) [Compound 7, 2-(2-Fluoro-[1,1′-biphenyl]-4-yl)-N′-(3-nitrobenzylidene)propanehydrazide] it is 29.2 ± 1.12 µM.
For `COc1ccc(Br)cc1C=NNC(=O)C(C)c1ccc(-c2ccccc2)c(F)c1` (stereo not drawn) [Compound 8, N′-(5-Bromo-2-methoxybenzylidene)-2-(2-fluoro-[1,1′-biphenyl]-4-yl)propanehydrazide] the value was 58.3 ± 3.34 µM; for `COc1ccc(C=NNC(=O)C(C)c2ccc(-c3ccccc3)c(F)c2)c(OC)c1OC` (stereo not drawn) [Compound 9, 2-(2-Fluoro-[1,1′-biphenyl]-4-yl)-N′-(2,3,4-trimethoxybenzylidene)propanehydrazide], 55.8 ± 3.04 µM; for `CC(C(=O)NN=Cc1cc([N+](=O)[O-])ccc1Cl)c1ccc(-c2ccccc2)c(F)c1` (stereo not drawn) [Compound 10, N′-(2-Chloro-5-nitrobenzylidene)-2-(2-fluoro-[1,1′-biphenyl]-4-yl)propanehydrazide], 50.7 ± 5.17 µM.
`CCOc1ccc(C=NNC(=O)C(C)c2ccc(-c3ccccc3)c(F)c2)c(OC)c1` (stereo not drawn) [Compound 11, N′-(4-Ethoxy-2-methoxybenzylidene)-2-(2-fluoro-[1,1′-biphenyl]-4-yl)propanehydrazide]: the IC50 stood at 52.7 ± 3.56 µM.
On to `COc1cc(C=NNC(=O)C(C)c2ccc(-c3ccccc3)c(F)c2)ccc1F` (stereo not drawn) [Compound 12, N′-(4-Fluoro-3-methoxybenzylidene)-2-(2-fluoro-[1,1′-biphenyl]-4-yl)propanehydrazide], for which the IC50 came out at 56.1 ± 4.89 µM.
`CCOc1cc(C=NNC(=O)C(C)c2ccc(-c3ccccc3)c(F)c2)ccc1OC` (stereo not drawn) [Compound 13, N′-(3-Ethoxy-4-methoxybenzylidene)-2-(2-fluoro-[1,1′-biphenyl]-4-yl)propanehydrazide] returned an IC50 of 81 ± 8.43 µM.
With `COc1cccc(OC)c1C=NNC(=O)C(C)c1ccc(-c2ccccc2)c(F)c1` (stereo not drawn) [Compound 14, N′-(2,6-Dimethoxybenzylidene)-2-(2-fluoro-[1,1′-biphenyl]-4-yl)propanehydrazide], the half-maximal inhibitory concentration (IC50) is 55.7 ± 3.71 µM.
`CC(C(=O)N/N=C/c1ccc([N+](=O)[O-])cc1)c1ccc(-c2ccccc2)c(F)c1` (stereo not drawn) [Compound 15, (E)-2-(2-Fluoro-[1,1′-biphenyl]-4-yl)-N′-(4-nitrobenzylidene)propanehydrazide] returned an IC50 of 28.6 ± 1.73 µM.
For `COc1ccc(/C=N/NC(=O)C(C)c2ccc(-c3ccccc3)c(F)c2)c(Cl)c1OC` (stereo not drawn) [Compound 16, (E)-N′-(2-Chloro-3,4-dimethoxybenzylidene)-2-(2-fluoro-[1,1′-biphenyl]-4-yl)propanehydrazide] the value was 55.7 ± 3.82 µM.
For the compound `COc1cc(C=NNC(=O)C(C)c2ccc(-c3ccccc3)c(F)c2)ccc1Oc1ccccc1` (stereo not drawn) [Compound 18, 2-(2-Fluoro-[1,1′-biphenyl]-4-yl)-N′-(3-methoxy-4-phenoxybenzylidene)propanehydrazide], the IC50 worked out at 26.5 ± 0.44 µM.
As for `COc1ccccc1C=NNC(=O)C(C)c1ccc(-c2ccccc2)c(F)c1` (stereo not drawn) [Compound 19, 2-(2-Fluoro-[1,1′-biphenyl]-4-yl)-N′-(2-methoxybenzylidene)propanehydrazide], the 50% inhibitory concentration (IC50) stood at 55.7 ± 3.82 µM.
With `CC(C(=O)NN=Cc1ccc(Br)cc1)c1ccc(-c2ccccc2)c(F)c1` (stereo not drawn) [Compound 20, N′-(4-Bromobenzylidene)-2-(2-fluoro-[1,1′-biphenyl]-4-yl)propanehydrazide], inhibition was half-maximal at 58.8 ± 3.99 µM (IC50).
The figure for `COc1ccc(C=NNC(=O)C(C)c2ccc(-c3ccccc3)c(F)c2)c(F)c1` (stereo not drawn) [Compound 21, N′-(2-Fluoro-4-methoxybenzylidene)-2-(2-fluoro-[1,1′-biphenyl]-4-yl)propanehydrazide] is 89.7 ± 8.35 µM; for `COc1cc(C=NNC(=O)C(C)c2ccc(-c3ccccc3)c(F)c2)cc(OC)c1Br` (stereo not drawn) [Compound 22, N′-(4-Bromo-3,5-dimethoxybenzylidene)-2-(2-fluoro-[1,1′-biphenyl]-4-yl)propanehydrazide] it is 90.7 ± 7.71 µM.
`CC(C(=O)NN=Cc1ccc(Br)cc1F)c1ccc(-c2ccccc2)c(F)c1` (stereo not drawn) [Compound 23, N′-(4-Bromo-2-fluorobenzylidene)-2-(2-fluoro-[1,1′-biphenyl]-4-yl)propanehydrazide] yielded a concentration for half-maximal inhibition (IC50) of 86.9 ± 8.71 µM.
`COc1ccc(OC)c(C=NNC(=O)C(C)c2ccc(-c3ccccc3)c(F)c2)c1` (stereo not drawn) [Compound 24, N′-(2,5-Dimethoxybenzylidene)-2-(2-fluoro-[1,1′-biphenyl]-4-yl)propanehydrazide]: the IC50 came out at 79.2 ± 7.94 µM.
As for `CC(C(=O)NN=Cc1cccc(C(F)(F)F)c1)c1ccc(-c2ccccc2)c(F)c1` (stereo not drawn) [Compound 25, 2-(2-Fluoro-[1,1′-biphenyl]-4-yl)-N′-(3-(trifluoromethyl)benzylidene)propanehydrazide], the IC50 came to 59.5 ± 4.28 µM.
Compound `CSc1ccc(C=NNC(=O)C(C)c2ccc(-c3ccccc3)c(F)c2)cc1` (stereo not drawn) [Compound 26, 2-(2-Fluoro-[1,1′-biphenyl]-4-yl)-N′-(4-(methylthio)benzylidene)propanehydrazide] yielded an IC50 of 78 ± 7.63 µM.
For `CC(C(=O)NN=Cc1ccc(O)c(Br)c1)c1ccc(-c2ccccc2)c(F)c1` (stereo not drawn) [Compound 27, N′-(3-Bromo-4-hydroxybenzylidene)-2-(2-fluoro-[1,1′-biphenyl]-4-yl)propanehydrazide] the value was 80 ± 8.61 µM; for `CC(C(=O)NN=Cc1ccc(-c2ccccc2)c(F)c1)c1ccc(-c2ccccc2)c(F)c1` (stereo not drawn) [Compound 28, 2-(2-Fluoro-[1,1′-biphenyl]-4-yl)-N′-((2-fluoro-[1,1′-biphenyl]-4-yl)methylene)propanehydrazide], 58.5 ± 4.28 µM; for `Cc1ccc(C=NNC(=O)C(C)c2ccc(-c3ccccc3)c(F)c2)s1` (stereo not drawn) [Compound 29, 2-(2-Fluoro-[1,1′-biphenyl]-4-yl)-N′-((5-methylthiophen-2-yl)methylene)propanehydrazide], 57.5 ± 4.27 µM.
Compound `CC(C(=O)NN=Cc1cccc(O)c1O)c1ccc(-c2ccccc2)c(F)c1` (stereo not drawn) [Compound 30, N′-(2,3-Dihydroxybenzylidene)-2-(2-fluoro-[1,1′-biphenyl]-4-yl)propanehydrazide] returned an IC50 of 18.9 ± 0.61 µM.
`CC(C(=O)NN=Cc1ccccc1[N+](=O)[O-])c1ccc(-c2ccccc2)c(F)c1` (stereo not drawn) [Compound 31, N′-(2-Nitrobenzylidene)-2-(2-fluoro-[1,1′-biphenyl]-4-yl)propanehydrazide]: the concentration for half-maximal inhibition (IC50) is 28.1 ± 1.26 µM.
